Experiments:
Assay type in all cases: cell-based, human
SK-N-MC cells = experiment: CGRP-induced Ca2+ signaling, desensitization and resensitization; conditions: SM-19712 10 μM
Summary of the method: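 SK-N-MC cells (endogenous CLR/RAMP1) were loaded with Fura-2AM for [Ca2+]i at 37°C. Single challenge used CGRP 100 nM. Desensitization: CGRP 100 nM or vehicle (1 h, 37°C), wash, CGRP-free recovery (4 h for resensitization), then CGRP 100 nM rechallenge. SM-19712 10 μM or DMSO was preincubated 20–60 min and kept throughout. Response was expressed as % of vehicle-treated cells.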

HEK-AT1AR cells = experiment: Resensitization of ATII-induced Ca2+ signaling; conditions: SM-19712 10 μM, 20 min and 2 h recovery
Summary of the method: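 HEK-AT1AR cells were exposed to ATII (100 nM) or vehicle for 1 h at 37°C, washed, and allowed to recover in agonist-free medium at 37°C. They were then rechallenged with ATII (100 nM) while [Ca2+]i was measured. The [Ca2+]i change is expressed as % of the vehicle-pretreated response. Inhibitor (10 μM) or DMSO was preincubated 20–60 min and kept in buffers throughout. Mean ± SE, n ≥ 3.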

HEK-B2R cells = experiment: B2R recycling and colocalization with β-arrestin2-GFP; conditions: SM-19712 10 μM
Summary of the method: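 HEK cells stably expressing HA-tagged B2R or B2R-V2RCT were transiently transfected with β-arrestin2-GFP. Surface receptors were labelled with anti-HA11 (1:100, 30 min, 37°C), then given BK 100 nM for 10 min and recovered in BK-free medium (B2R 1 h; B2R-V2RCT 2 h). SM-19712 10 μM or DMSO was preincubated 20–60 min and kept throughout. Cells were PFA-fixed for confocal imaging; plasma-membrane fraction of fluorescence and colocalization coefficient (0–1) were scored in >20 cells/experiment, n ≥ 3.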

In the case of `Cc1nn(-c2ccccc2)c(NC(=O)NS(=O)(=O)c2ccc(Cl)cc2)c1C#N.[Na]` [SM-19712], the “Effect on response to a single challenge with CGRP ([Ca2+]i)” value (SK-N-MC cells; CGRP 100 nM) is reported as “did not affect magnitude or duration”, the “Effect on desensitization of CGRP-induced Ca2+ signaling” value (SK-N-MC cells) is reported as “did not affect desensitization” and the “Inhibition of resensitization of CGRP-induced Ca2+ signaling” value (SK-N-MC cells; 4 h recovery) is reported as 33%. For the same compound, the “Effect on resensitization of ATII-induced Ca2+ signaling” value (HEK-AT1AR cells) was “did not affect resensitization at either time”, the “Effect on colocalization coefficient of β-arrestin2 and B2R” value (HEK-B2R cells; 1 h recovery) was “did not affect colocalization with B2R” and the “Reduction of recycling of B2R” value (HEK-B2R cells; BK 100 nM 10 min, 1 h recovery) was less than 10%. The “Effect on BK-induced trafficking of B2R and β-arrestin2” value (HEK-B2R cells; BK 100 nM 10 min, 60 min recovery) was “did not affect this trafficking”.
